Measured values reported in the EternaBench riboswitch data.

System: MS2 coat protein
Assay: apparent Kd, MS2 coat protein; higher = weaker binding; RNA-MaP array; FMN 200 µM where present
Outline: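 Green signal from SNAP-549-labelled MS2 coat protein was normalised to red-channel RNA signal and to the median Fmax of control clusters. The protein was titrated from 0.7 or 1.5 nM, doubling to 3 µM, without and then with constant ligand, over designs transcribed by stalled E. coli RNA polymerase on Illumina sequencing-chip clusters, in 100 mM Tris-HCl pH 7.5, 80 mM KCl, 4 mM MgCl2, BSA, DTT, yeast tRNA and Tween-20. The apparent Kd is the median of filtered per-cluster binding-curve fits.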

[1] = designed as: ON switch for flavin mononucleotide, no ligand
[2] = ligand present: flavin mononucleotide, designed as: ON switch for flavin mononucleotide
[3] = designed as: OFF switch for flavin mononucleotide, no ligand
[4] = ligand present: flavin mononucleotide, designed as: OFF switch for flavin mononucleotide

Row | Sequence | apparent Kd [1] | apparent Kd [2] | apparent Kd [3] | apparent Kd [4]
1 | ACAUGAGGAUCACCCAUGUAAAAUGAAGAAGGUAUAUACUUGAGGAUCACCCAUGUACAUGGGAAUAAGGAUAUUCUAAUAAUU | 13.5 nM | 12.6 nM |  | 
2 | UAUGUAUUCGUAGGAUAUCCGUCGCCACCGUGUGGAGAAGGACGAACAUGAGGAUCACCCAUGUAUCAUGGUGUAGACACUUUC |  |  | 126 nM | 183 nM
3 | GGAAAGUGAGGAUAUGCAUAACAAAUACAAAGAGAAACAAAGCAGAAGGCACAUGAGGAUCACCCAUGUAAACA |  |  | 24.9 nM | 25 nM
4 | UGUGCGUAUGUGAGGAUAUGCUGGUCCUUGGAUCGGCAGAAGGCACAUGAGGAUCACCCAUGUGGUGUCGUUCU |  |  | 389 nM | 24.8 nM
5 | AAUUAUUUACAGAAGGAGUAAGAUUAUGUAUUACUAGGAUAUGUAAACAUGAGGAUCACCCAUGUGUUUGUAGGUUUUUUAUGU |  |  | 13.4 nM | 7.79 nM
6 | AUUUAGUGCGAGAAGGCGUGGUCACAUGAGGAUCACCCAUGUCAGUACACGAGGAUAUCGUUUCGCUGUGUAAACACAAGCGAC | 40.3 nM | 6.15 nM |  | 
7 | GCGUAACAUGAGGAUCACCCAUGUACCCGAGAAUUCGGGUCGAGAAGGGUGACCGGUCGUUUGGCACAGGAUAUCGACGUUGUG | 19.4 nM | 14.5 nM |  | 
8 | CCAUCGAGUGUGAGGAUAUGCUGUUCGAAAGAGCAGCAGAAGGCACAUGAGGAUCACCCAUGUGGAUACGGUGG |  |  | 29.1 nM | 212 nM
9 | AUAUAGAUGGUCAGGAUAUGCUAGUGGUAACAGUAGCAGAAGGGACAUGAGGAUCACCCAUGUAGAUACUGCUC |  |  | 18 nM | 32.2 nM
10 | CGCAUGCGUAGUAUUAGUUGUUGACAGGAUAUGACAUGAGGAUCACCCAUGUGUAUUAAGAAGUGUCAGAAGGGUCUCGUUGCG |  |  | 6.53 nM | 9.73 nM
11 | AUAGCAACAUGAGGAUCACCCAUGUAGGAUAUCGCUAUUGUAAUCAUGAAACAUGAUUACAAUAGCGAGAAGGACAUAUGCUAU |  |  | 6.51 nM | 9.75 nM
12 | GUGGGAAUCACAGGAUAUACAUGCGCCGCUUCGUUCUACAUGAGGAUCACCCAUGUGUGGUCCGUGUAGAAGGGUGUUUGUUAC | 31 nM | 10.8 nM |  | 
13 | UGGUACUAGGGAGGAUAUGGGAAGAUACAUGAGGAUCACCCAUGUUUAAGAAUGCCGAGAGGCAAUUAGAAGGCCCUAGUACCU | 983 nM | 148 nM |  | 
14 | UGUUGUUCAGGAUAUGAUGUAUAAUACAUGAGGAUCACCCAUGUGGGUCCUGAUUUGGCGUCAGAAGGGAAUGUUG |  |  | 88.3 nM | 146 nM
15 | GCGUGUCAUGUAGGAUAUGACACAGGAAACUGGUCAGAAGGACAUGAGGAUCACCCAUGUAAAAUGUUCAAGAAUAACGCAUGC |  |  | 40.6 nM | 137 nM
16 | AAGCUGGUAGGAUAUGCUAGGGCGACUAAUGCGCCGAUAGUACAUGAGGAUCACCCAUGUAGAAGGGCCAGAAA |  |  | 24.3 nM | 18.4 nM
17 | UUGUUGUAUGUAGGAUAUGCGUAUUAUUAUUAUGCAGAAGGACAUGAGGAUCACCCAUGUAUAUUAUUAUUAUAUGUUAUAUAU |  |  | 26.2 nM | 36.3 nM
18 | UGGUCAUCAUCAGGAUAUUAACAUGGGCUACAUUAAGAAGGGAUAGUGAGAUACGAACUGAACGCACAUGAGGAUCACCCAUGU | 39.6 nM | 26.5 nM |  | 
19 | UGUCUCAGAGGAUAUACAGGUGUAGAUCCUUUAGACCCUUGACAUGAGGAUCACCCAUGUAGAAGGCUGCAGAC |  |  | 69.4 nM | 26.4 nM
20 | CCGUUCUGAGGAUAUCCACCCUCAUACAUGAGGAUCACCCAUGUUCACCCUUGGGUUCCCGGAGAAGGCAGUUUUC |  |  | 232 nM | 467 nM
21 | UACGGACAUGAGGAUCACCCAUGUGAGGAUAUCGGUACCGAUAGCAUAAUAUAAUCGGCGAGAAGGCACAGCGU |  |  | 32.7 nM | 42.8 nM
22 | AAAUCAGCAGGAUAUGCGAUGUUGUGCUAGAUAGCGGGACCACAUGAGGAUCACCCAUGUAGAAGGGCUGGAUA |  |  | 57.5 nM | 29.5 nM
23 | AAGUCUGGACGAGGAUAUCAGCUGUAUCUGGCGUCAACAUGAGGAUCACCCAUGUUGCUAUAGGGUGAGAAGGCGUUUGGGCAA | 84.9 nM | 19.9 nM |  | 
24 | CGUCUAUGCCAGAAGGCAUAAAACAUGAGGAUCACCCAUGUCAAAGACAUGAGGAUAUGGCAUAGACGAAAAGUGCGAAAGCAC | 17.9 nM | 4.97 nM |  | 

Row | Sequence | apparent Kd [1] | apparent Kd [2] | apparent Kd [3] | apparent Kd [4]
25 | GCCAAGCUAGGAUAUACCCAGGGUUUGUUCUCUAACAACACACAUGAGGAUCACCCAUGUAGAAGGAGCCGGGA |  |  | 38.3 nM | 81 nM
26 | UCUAAUUAGUGAGGAUAUACAUAAUUUAUUACUGUAGAAGGCACAAACCUCAAGACAUGAGGAUCACCCAUGUGGUAUUUAGAU |  |  | 158 nM | 362 nM
27 | AGAUGACAAGGAUAUACUCGGGAUGCUAGUCGCGAAGAAGCACAUGAGGAUCACCCAUGUAGAAGGUGUAAGAA |  |  | 122 nM | 128 nM
28 | GGUAAAGGCAGCCUCUACCCUGCACAUGAGGAUCACCCAUGUAAGGAUAUCGCCGCGGUAAUGGUCGAGAAGGUAUAUCGGGUU |  |  | 15.9 nM | 46.5 nM
29 | UUGCUCAAUUGGGCAGGAACCUCACAUGAGGAUCACCCAUGUCAGGAUAUCCUAGUUUGGACGUAGGAGAAGGGACAGAGUAUC |  |  | 157 nM | 152 nM
30 | AUAAAACAUGAGGAUCACCCAUGUCAACAAAGUCGAGGAUAUGGGCAAAUAAAAUAAGAACCAGAAGGCGAAUAAU | 398 nM | 36.6 nM |  | 
31 | AAAAGACAUGAGGAUCACCCAUGUAAAAACAUAGGAGGAUAUGUCAUGAAAAAAGACUUGACAGAAGGCCUUUGUC | 164 nM | 65.4 nM |  | 
32 | ACAUGAGGAUCACCCAUGUGAAACCAAUGGCUGACUUUGAGCUAGGAUAUUUGUGCAUAUCAAACAAAGAAGGAGCAUUACUGG |  |  | 41.1 nM | 37.9 nM
33 | UUUAUUUUUACAGGAUAUCAUCUAUUUAACUCAUGCACAUGUUUACAUGAGGAUCACCCAUGUUUUGAGAAGGGUAUUGAAACA | 246 nM | 259 nM |  | 
34 | AAAAAACAUGAGGAUCACCCAUGUCAAAAGACGUGAGGAUAUGUACAGACUUCGGUCUGUACAGAAGGCACGAAAA | 25.4 nM | 21.2 nM |  | 
35 | AUGCCGGGCCGAGGAUAUAAGUCUAGGACAUGAGGAUCACCCAUGUAUGUCUUAGAAGGCGGCCCGGCAAGCCUGUUACAGGCA | 27.7 nM | 6.6 nM |  | 
36 | GAAUAUUCGUUGUACAUGAGGAUCACCCAUGUGUCUUUACAUGAGGAUAUGGAUUCUAAUUGGAUCCAGAAGGCAUGAAUAUUC | 154 nM | 53.1 nM |  | 
37 | AUACAUGAGGAUCACCCAUGUUACUGGGUCUAUAUAGAACGUAGAAGGAUGAUAUUAUAAAUAUCAUAGGAUAUACUAUAUUGU |  |  | 32.7 nM | 32 nM
38 | GCAGGUUAAGUCAGGAUAUACCUAUGGAUACAUAGGUAGAAGGGACAUGAGGAUCACCCAUGUGGCUCACCUGC |  |  | 24.2 nM | 40.2 nM
39 | UGGUGUGAAGGAUAUACAUGAGGAUCACCCAUGUAUGAGGUGGAGGUUGAGGUGGAGGGUAGAAGGUCAGGUGG |  |  | 27.3 nM | 27 nM
40 | GUUUUCGCAUGAGGAUAUGCUCGCAAUUCAAGAGCAGAAGGUAUGUCUAUAGACAUGAGGAUCACCCAUGUAUUUAUCAUUGAA | 218 nM | 58.7 nM |  | 
41 | AAUAUGAGCUGGUUUAAAACCUAAACAUGAGGAUCACCCAUGUAGGAUAUCAGCACGAUAAGUGCUGAGAAGGACAUCCAGCUC |  |  | 15 nM | 14.7 nM
42 | AAAAAGCGAGGAUAUACAUGAGGAUCACCCAUGUGAAAGUCGAAAAAAAAGACAAAAAGUAGAAGGCGCAAAAA |  |  | 23.2 nM | 26.7 nM
43 | AGAAGACAUGAGGAUCACCCAUGUGCACGUGGAGGAGGAUAUGCUAGUAGAAGAUAGAAUGCAGAAGGCCUAAGAA | 88 nM | 85.6 nM |  | 
44 | AUGCUUCACACAGGAUAUACAUGAGGAUCACCCAUGUGUCCUAAGUAGCUGACACGAGCUACGCGGUAGAAGGGUGUGAAGCAU |  |  | 21.6 nM | 154 nM
45 | UAGUGCGUUAGAGGAUAUUCUAAAUAAAAUAAUAAGACAUGAGGAUCACCCAUGUAUGUACAUGGGAAGAAGGCUGAUGUGCUA | 573 nM | 42.9 nM |  | 
46 | ACCAUUUACUAAUCCUCUAUACAUGAGGAUCACCCAUGUUAUGAGGAUAUCAUCGUUCGCCGCGUUGAGAAGGCAUAGCAUUCG |  |  | 16.3 nM | 25.9 nM
47 | GGAAAAUGAGGAUAUACAUGUUUGAUACCUCUACGCCCGCAACAUGAGGAUCACCCAUGUAGAAGGCAUGAAAA |  |  | 15.4 nM | 44.2 nM
48 | ACAUGAGGAUCACCCAUGUAUUACAUGGUUAAGUUUAUUAACAGAAGGCGAAAAUACCAAUUGAUCGAGGAUAUGUAAUCAAUU |  |  | 33.8 nM | 43.2 nM
